# Experimental data taken from ChEMBL document CHEMBL2439964, “Identification of a series of 1,3,4-trisubstituted pyrazoles as novel hepatitis C virus entry inhibitors” (Bioorg Med Chem Lett, 2013).
# Legend:
# Hepatitis C virus = assay: Antiviral activity against cell culture derived HCV infected in human HuH7 cells assessed as inhibition of viral replication after 72 hrs; assay type: functional, organism-based, Hepacivirus hominis; details: Huh-7, 72 h
# In short: (§1)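 Naïve Huh-7 cells in 384-well plates were given serially diluted compound, then infected with cell culture-derived HCV (HCVcc) at MOI 1. Live cells were analysed 72 h post-infection. EC50 came from 10-point dose-response in duplicate with quadruplicate measurements, or 5-point in duplicate for one series. CC50 came from automated per-well cell counts. SI = CC50/EC50.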
# [1] = Cytotoxicity against human HuH7 cells; assay type: cell-based, Huh-7; in short: as §1
# [2] = Selectivity index, ratio of CC50 for human HuH7 cells to EC50 for cell culture derived HCV; parameters: species or system Huh-7; in short: as §1
SMILES,EC50 (Hepatitis C virus),CC50 [1],Ratio CC50/EC50 [2]
Cc1ccccc1-c1nn(-c2ccc(F)cc2F)cc1CNCCCCO,> 20 µM,> 20 µM,–
Cc1ccccc1-c1nn(-c2ccccc2Cl)cc1CNCCN1CCN(C)CC1,3.8 µM,> 20 µM,>5.3
CN1CCN(CCNCc2cn(-c3ccc(F)cc3F)nc2-c2cccc(N(C)C)c2)CC1,3.2 µM,> 20 µM,>6.3
Cc1ccccc1-c1nn(-c2ccc(F)cc2F)cc1CN1CCC(N2CCCCC2)CC1,7.5 µM,> 20 µM,>2.7
CN1CCN(CCNCc2cn(-c3ccc(F)cc3F)nc2C(C)(C)C)CC1,11 µM,> 20 µM,>1.8
Cc1ccccc1-c1nn(-c2ccc(F)cc2F)cc1CNCCN1CCCCC1,20 µM,> 20 µM,>1
CN1CCN(CCCNCc2cn(-c3ccc(C(F)(F)F)cc3)nc2-c2ccc(C(F)(F)F)cc2)CC1,0.38 µM,2 µM,5.3
Cc1ccccc1-c1nn(-c2ccc(F)cc2F)cc1CNCc1ccncc1,> 20 µM,> 20 µM,–
Cc1ccccc1CNc1nn(-c2ccc(F)cc2F)cc1CNCCN1CCN(C)CC1,4.3 µM,> 20 µM,>4.7
CN1CCN(CCCNCc2cn(-c3ccc([N+](=O)[O-])cc3)nc2-c2ccc(OC(F)(F)F)cc2)CC1,0.34 µM,1.6 µM,4.6
Cc1ccccc1-c1nn(Cc2ccccc2)cc1CNCCN1CCN(C)CC1,7.5 µM,> 20 µM,>2.3
Cc1ccccc1-c1nn(C(C)C)cc1CNCCN1CCN(C)CC1,> 20 µM,> 20 µM,–
Cc1ccccc1-c1nn(-c2cccc(C(F)(F)F)c2)cc1CNCCN1CCN(C)CC1,0.91 µM,18 µM,20
Cc1ccccc1-c1nn(-c2ccc(Br)cc2)cc1CNCCN1CCN(C)CC1,1.2 µM,9.6 µM,8
CN1CCN(CCNCc2cn(-c3ccc(C(F)(F)F)cc3)nc2-c2ccc(OC(F)(F)F)cc2)CC1,0.44 µM,3 µM,6.9
CCCN1CCC(CNCc2cn(-c3ccc([N+](=O)[O-])cc3)nc2-c2ccc(OC(F)(F)F)cc2)CC1,0.6 µM,18 µM,30
CN1CCN(CCNCc2cn(-c3ccc(F)cc3F)nc2Cc2ccccc2)CC1,16 µM,> 20 µM,>1.3
Cc1ccccc1-c1nn(-c2ccc(F)cc2F)cc1CNCCN(C)C,> 20 µM,> 20 µM,–
CN1CCN(CCNCc2cn(-c3ccc(F)cc3F)nc2-c2ccc(N(C)C)cc2)CC1,1.3 µM,> 20 µM,>15
Cc1ccc(-n2cc(CNCCN3CCN(C)CC3)c(-c3ccccc3C)n2)c(C)c1,2.4 µM,> 20 µM,>8.3
CCN(CC)CCCNCc1cn(-c2ccc(F)cc2F)nc1-c1ccccc1C,4.3 µM,> 20 µM,>4.6
COc1ccc(-n2cc(CNCCN3CCN(C)CC3)c(-c3ccccc3C)n2)cc1,2.8 µM,> 20 µM,>7.1

SMILES,EC50 (Hepatitis C virus),CC50 [1],Ratio CC50/EC50 [2]
Cc1ccc(-c2nn(-c3ccc(F)cc3F)cc2CNCCN2CCN(C)CC2)cc1,0.81 µM,> 20 µM,>25
CCCN1CCC(CNCc2cn(-c3ccc([N+](=O)[O-])cc3)nc2-c2ccc(Cl)cc2)CC1,0.3 µM,11 µM,37
CN1CCN(CCNCc2cn(-c3ccc(F)cc3F)nc2-c2ccccc2)CC1,1.6 µM,> 20 µM,>13
CN1CCN(CCCNCc2cn(-c3ccc(C(F)(F)F)cc3)nc2-c2ccc(OC(F)(F)F)cc2)CC1,0.75 µM,2.3 µM,3.1
CN1CCN(CCCNCc2cn(-c3ccc(C(F)(F)F)cc3)nc2-c2ccc(Cl)cc2)CC1,0.36 µM,2.5 µM,6.9
CN1CCN(CCNCc2cn(-c3ccc(F)cc3F)nc2-c2ccc(OC(F)(F)F)cc2)CC1,0.36 µM,18 µM,50
CCCN1CCC(CNCc2cn(-c3ccc(C(F)(F)F)cc3)nc2-c2ccc(OC(F)(F)F)cc2)CC1,0.41 µM,2.2 µM,5.3
CCCCCNCc1cn(-c2ccc(F)cc2F)nc1-c1ccccc1C,18 µM,17 µM,1
CN1CCN(CCCNCc2cn(-c3ccc([N+](=O)[O-])cc3)nc2-c2ccc(C(F)(F)F)cc2)CC1,0.12 µM,4.9 µM,41
CN1CCN(CCNCc2cn(-c3ccc(F)cc3F)nc2-c2ccc(C(F)(F)F)cc2)CC1,0.54 µM,20 µM,37
CN1CCN(CCNC(=O)c2cn(-c3ccc(F)cc3F)nc2-c2ccccc2Cl)CC1,> 20 µM,> 20 µM,–
COCCN1CCC(CNCc2cn(-c3ccc(F)cc3F)nc2-c2ccccc2C)CC1,3 µM,> 20 µM,>6.7
COC(=O)c1ccc(-c2nn(-c3ccc(F)cc3F)cc2CNCCN2CCN(C)CC2)cc1,3.8 µM,> 20 µM,>5.3
Cc1c(CNCCN2CCN(C)CC2)c(-c2ccccc2)nn1-c1ccc(F)cc1,8.5 µM,> 20 µM,–
CCOC(=O)Cn1cc(CNCCN2CCN(C)CC2)c(-c2ccccc2C)n1,> 20 µM,> 20 µM,–
Cc1ccccc1-c1nn(-c2ccc(F)cc2F)cc1CN1CCN(c2ccccc2)CC1,> 20 µM,> 20 µM,–
Cc1ccccc1-c1nn(-c2ccc(F)cc2)cc1CNCCN1CCN(C)CC1,3.7 µM,> 20 µM,>5.4
CN1CCN(CCNCc2cn(-c3ccc(C(F)(F)F)cc3)nc2-c2ccc(Cl)cc2)CC1,0.36 µM,3 µM,8.4
Cc1ccccc1-c1nn(-c2ccc(F)cc2F)cc1CNCCCN1CCN(C)CC1,2.2 µM,> 20 µM,>9
Cc1ccccc1-c1nn(-c2cccc(Cl)c2)cc1CNCCN1CCN(C)CC1,1 µM,16 µM,16
CCCN1CCC(CNCc2cn(-c3ccc(F)cc3F)nc2-c2ccccc2C)CC1,2.3 µM,> 20 µM,>8.8
Cc1ccccc1-c1nn(Cc2ccc(F)cc2)cc1CNCCN1CCN(C)CC1,10 µM,> 20 µM,>2

SMILES,EC50 (Hepatitis C virus),CC50 [1],Ratio CC50/EC50 [2]
Cc1ccccc1-c1nn(-c2ccc(F)c(F)c2)cc1CNCCN1CCN(C)CC1,2.6 µM,> 20 µM,>7.7
Cc1cccc(-c2nn(-c3ccc(F)cc3F)cc2CNCCN2CCN(C)CC2)c1,1.7 µM,> 20 µM,>12
CN1CCN(CCNCc2cn(-c3ccc([N+](=O)[O-])cc3)nc2-c2ccc(OC(F)(F)F)cc2)CC1,0.4 µM,4.4 µM,11
CN1CCN(CCNCc2cn(-c3ccc([N+](=O)[O-])cc3)nc2-c2ccc(C(F)(F)F)cc2)CC1,0.11 µM,3.2 µM,29
Cc1ccccc1-c1nn(-c2ccc(N)cc2)cc1CNCCN1CCN(C)CC1,10 µM,> 20 µM,>2
CCCN1CCC(CNCc2cn(-c3ccc(C(F)(F)F)cc3)nc2-c2ccc(C(F)(F)F)cc2)CC1,0.33 µM,1.2 µM,3.6
Cc1ccccc1-c1nn(-c2ccc(F)cc2F)cc1CN1CCN(C(C)C)CC1,> 20 µM,> 20 µM,–
Cc1ccccc1-c1nn(-c2ccc(F)cc2F)cc1CNC1CCN(S(C)(=O)=O)CC1,> 20 µM,> 20 µM,–
Cc1ccccc1-c1nn(-c2ccc([N+](=O)[O-])cc2)cc1CNCCN1CCN(C)CC1,0.49 µM,> 20 µM,>41
Cc1ccccc1-c1nn(-c2ccc(F)cc2F)cc1CNCCN1CCN(C)CC1,2.8 µM,> 20 µM,>7.2
CN1CCN(CCNCc2cn(-c3ccc([N+](=O)[O-])cc3)nc2-c2ccc(Cl)cc2)CC1,0.29 µM,5 µM,17
Cc1ccccc1-c1nn(-c2ccc(F)cc2F)cc1CNCCN1CCOCC1,> 20 µM,> 20 µM,–
CN1CCN(CCNCc2cn(-c3ccc(F)cc3F)nc2-c2cccc(Cl)c2)CC1,0.58 µM,15 µM,26
CSc1ccc(-n2cc(CNCCN3CCN(C)CC3)c(-c3ccccc3C)n2)cc1,0.67 µM,17 µM,25
Cc1ccccc1-c1nn(-c2ccc(OC(F)(F)F)cc2)cc1CNCCN1CCN(C)CC1,0.9 µM,17 µM,19
Cc1ccccc1-c1nn(-c2ccc(C(F)(F)F)cc2)cc1CNCCN1CCN(C)CC1,0.46 µM,11 µM,24
CN1CCN(CCNCc2cc(-c3ccccc3)nn2-c2ccc(F)cc2)CC1,13 µM,> 20 µM,–
CCCN1CCC(CNCc2cn(-c3ccc([N+](=O)[O-])cc3)nc2-c2ccc(C(F)(F)F)cc2)CC1,0.15 µM,2.3 µM,15
CN1CCN(CCNCc2cn(-c3ccc(F)cc3F)nc2-c2ccccc2Cl)CC1,3.3 µM,> 20 µM,>6.1
CCCN1CCC(CNCc2cn(-c3ccc(C(F)(F)F)cc3)nc2-c2ccc(Cl)cc2)CC1,0.29 µM,1.9 µM,6.7
COc1ccc(-c2nn(-c3ccc(F)cc3F)cc2CNCCN2CCN(C)CC2)cc1,2.1 µM,> 20 µM,>9.5
